According to ChEMBL document CHEMBL2401736, “HCV NS5A replication complex inhibitors. Part 5: discovery of potent and pan-genotypic glycinamide cap derivatives” (Bioorg Med Chem Lett, 2013):

What was measured:
Hepatitis C virus [1] = assay: Antiviral activity against Hepatitis C virus genotype 1b harboring NS5A L31V/Y93H double mutant by FRET assay; format: functional, organism-based, Hepacivirus hominis
[2] = tested on: Bovine viral diarrhea virus 1; assay: Antiviral activity against Bovine viral diarrhea virus by luciferase assay; format: functional, organism-based
Summary of the method: (§1)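 EC50 values are means of at least two experiments, with at most threefold variation between them.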

Hepatitis C virus [3] = assay: Antiviral activity against Hepatitis C virus genotype 1b by FRET assay; format: functional, organism-based, Hepacivirus hominis; summary of the method: as §1
Hepatitis C virus [4] = assay: Antiviral activity against Hepatitis C virus genotype 1a by ELISA; format: functional, organism-based, Hepacivirus hominis, subtype 1a; summary of the method: as §1
[5] = Dissociation constant, pKa of the compound in MeOH/H2O at pH 2 to 11; format: physicochemical
Summary of the method: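 pKa found by potentiometric titration over pH 2–11 in varying MeOH/H2O mixtures.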

Hepatitis C virus [6] = assay: Antiviral activity against Hepatitis C virus genotype 5a; format: functional, organism-based, Hepacivirus hominis
Hepatitis C virus [7] = assay: Antiviral activity against Hepatitis C virus genotype 3a YH; format: functional, organism-based, Hepacivirus hominis; conditions: subtype 3a YH
Hepatitis C virus [8] = assay: Antiviral activity against Hepatitis C virus genotype 4a; format: functional, organism-based, Hepacivirus hominis
Hepatitis C virus [9] = assay: Antiviral activity against Hepatitis C virus genotype 3a; format: functional, organism-based, Hepacivirus hominis
Hepatitis C virus [10] = assay: Antiviral activity against Hepatitis C virus genotype 2a NIH; format: functional, organism-based, Hepacivirus hominis; conditions: subtype 2a NIH
Hepatitis C virus [11] = assay: Ratio of EC50 for Hepatitis C virus genotype 1b harboring NS5A L31V/Y93H double mutant to EC50 for Hepatitis C virus genotype 1b; format: functional, Hepacivirus hominis
[12] = Bovine viral diarrhea virus isolates and strains

Row | Compound | EC50 [2, 12] [nM] | EC50 (Hepatitis C virus [3]; Hepatitis C virus, genotype 1b) [nM] | EC50 (Hepatitis C virus [4]; Hepatitis C virus, subtype 1a) [nM] | further results
1 | COC(=O)N[C@@H](C(=O)N1CCC[C@H]1C(=O)Nc1ccc(C#Cc2ccc(NC(=O)[C@@H]3CCCN3C(=O)[C@H](NC(=O)OC)c3ccccc3)cc2)cc1)c1ccccc1 | > 10000 | 0.013 | 26 | EC50 (Hepatitis C virus [1]): 382 nM
2 | O=C(Nc1ccc(C#Cc2ccc(NC(=O)[C@@H]3CCCN3C(=O)C(c3ccccc3)N3CCC(O)CC3)cc2)cc1)[C@@H]1CCCN1C(=O)C(c1ccccc1)N1CCC(O)CC1 (single isomer, unassigned; diastereomer 2) | – | – | – | EC50 [2]: 2970 nM; EC50 (Hepatitis C virus [3]): 4.6 nM; EC50 (Hepatitis C virus [4]): 600 nM
3 | C[C@@](O)(C(=O)N1CCC[C@H]1C(=O)Nc1ccc(Br)cc1)c1ccccc1 | – | 380 | > 1300 | –
4 | CN(C)C(C)(C(=O)N1CCC[C@H]1C(=O)Nc1ccc(C#Cc2ccc(NC(=O)[C@@H]3CCCN3C(=O)C(C)(c3ccccc3)N(C)C)cc2)cc1)c1ccccc1 (stereo in doubt; 5l.1) | – | – | – | EC50 [2]: 697 nM; EC50 (Hepatitis C virus [4]): 100 nM
5 | O=C(Nc1ccc(C#Cc2ccc(NC(=O)[C@@H]3CCCN3C(=O)C(c3ccccc3)N3CCC(O)CC3)cc2)cc1)[C@@H]1CCCN1C(=O)C(c1ccccc1)N1CCC(O)CC1 (stereo in doubt; 5g.1) | – | – | – | EC50 (Hepatitis C virus [6]): 0.017 nM; EC50 (Hepatitis C virus [7]): 5.4 nM; EC50 (Hepatitis C virus [8]): 0.042 nM; EC50 (Hepatitis C virus [9]): 0.037 nM; EC50 (Hepatitis C virus [10]): 0.083 nM; pKa [5]: 6.8; Ratio EC50 (Hepatitis C virus [11]): >90; EC50 (Hepatitis C virus [1]): 12 nM; EC50 [2]: 6980 nM; EC50 (Hepatitis C virus [3]): < 0.13 nM; EC50 (Hepatitis C virus [4]): 0.82 nM
6 | CC(=O)N(C)C(C(=O)N1CCC[C@H]1C(=O)Nc1ccc(C#Cc2ccc(NC(=O)[C@@H]3CCCN3C(=O)C(c3ccccc3)N(C)C(C)=O)cc2)cc1)c1ccccc1 (single isomer, unassigned; diastereomer 1) | – | – | – | EC50 (Hepatitis C virus [3]): 57 nM; EC50 (Hepatitis C virus [4]): 2450 nM
7 | CN1CCN(C(C(=O)N2CCC[C@H]2C(=O)Nc2ccc(C#Cc3ccc(NC(=O)[C@@H]4CCCN4C(=O)C(c4ccccc4)N4CCN(C)CC4)cc3)cc2)c2ccccc2)CC1 (single isomer, unassigned; diastereomer 2) | – | – | – | EC50 [2]: 1360 nM; EC50 (Hepatitis C virus [3]): 4.4 nM; EC50 (Hepatitis C virus [4]): 2700 nM
8 | O=C1CN(C(C(=O)N2CCC[C@H]2C(=O)Nc2ccc(C#Cc3ccc(NC(=O)[C@@H]4CCCN4C(=O)C(c4ccccc4)N4CCNC(=O)C4)cc3)cc2)c2ccccc2)CCN1 (some centres not stated) | – | < 4.6 | 388 | pKa [5]: 2.5
9 | CCCOC(=O)N[C@@H](C(=O)N1CCC[C@H]1C(=O)Nc1ccc(C#Cc2ccc(NC(=O)[C@@H]3CCCN3C(=O)[C@H](NC(=O)OCCC)c3ccccc3)cc2)cc1)c1ccccc1 | > 10000 | 0.16 | 88 | –
10 | CS(=O)(=O)N[C@@H](C(=O)N1CCC[C@H]1C(=O)Nc1ccc(C#Cc2ccc(NC(=O)[C@@H]3CCCN3C(=O)[C@H](NS(C)(=O)=O)c3ccccc3)cc2)cc1)c1ccccc1 | > 10000 | < 4.6 | 71 | –
11 | O=C(Nc1ccc(/C=C/c2ccc(NC(=O)[C@@H]3CCCN3C(=O)[C@H](O)C3CCCCC3)cc2)cc1)[C@@H]1CCCN1C(=O)[C@H](O)C1CCCCC1 | > 10000 | < 4.6 | 4650 | –
12 | CCOC(=O)N[C@@H](C(=O)N1CCC[C@H]1C(=O)Nc1ccc(C#Cc2ccc(NC(=O)[C@@H]3CCCN3C(=O)[C@H](NC(=O)OCC)c3ccccc3)cc2)cc1)c1ccccc1 | > 10000 | 0.018 | 114 | –
13 | O=C(Nc1ccc(C#Cc2ccc(NC(=O)[C@@H]3CCCN3C(=O)[C@@H](c3ccccc3)N3CCOCC3)cc2)cc1)[C@@H]1CCCN1C(=O)[C@@H](c1ccccc1)N1CCOCC1 | > 10000 | < 4.6 | 125 | pKa [5]: 4.6
14 | CC(C)(C)OC(=O)N[C@@H](C(=O)N1CCC[C@H]1C(=O)Nc1ccc(C#Cc2ccc(NC(=O)[C@@H]3CCCN3C(=O)[C@H](NC(=O)OC(C)(C)C)c3ccccc3)cc2)cc1)c1ccccc1 | > 10000 | 0.002 | 245 | –
15 | O=C(Nc1ccc(C#Cc2ccc(NC(=O)[C@@H]3CCCN3C(=O)C(c3ccccc3)N3CC[C@H](O)C3)cc2)cc1)[C@@H]1CCCN1C(=O)C(c1ccccc1)N1CC[C@H](O)C1 (some centres not stated) | > 10000 | 0.5 | 3 | –
16 | COc1cccc2c(C(=O)N3CCC[C@H]3C(=O)Nc3ccc(/C=C/c4ccc(NC(=O)[C@@H]5CCCN5C(=O)c5nc(Cl)cc6c(OC)cccc56)cc4)cc3)nc(Cl)cc12 | > 10000 | 7.1 | 19 | EC50 (Hepatitis C virus [6]): 3 nM; EC50 (Hepatitis C virus [7]): 74.9 nM; EC50 (Hepatitis C virus [8]): > 10000 nM; EC50 (Hepatitis C virus [9]): 3.2 nM; EC50 (Hepatitis C virus [10]): 14 nM

Further lines, with some results ahead:

Row | EC50 [2, 12] [nM] | EC50 (Hepatitis C virus [3]; Hepatitis C virus, genotype 1b) [nM] | EC50 (Hepatitis C virus [4]; Hepatitis C virus, subtype 1a) [nM] | Compound | further results
17 | 1380 | < 4.6 | 19 | O=C(Nc1ccc(C#Cc2ccc(NC(=O)[C@@H]3CCCN3C(=O)[C@@H](c3ccccc3)N3CCCC3)cc2)cc1)[C@@H]1CCCN1C(=O)[C@@H](c1ccccc1)N1CCCC1 | pKa [5]: 8.1
18 | > 10000 | – | > 10000 | C[C@H](C(=O)N1CCC[C@H]1C(=O)Nc1ccc(/C=C/c2ccc(NC(=O)[C@@H]3CCCN3C(=O)[C@@H](C)c3ccccc3)cc2)cc1)c1ccccc1 | –
19 | > 10000 | 0.42 | 37 | CC(=O)N1CCN(C(C(=O)N2CCC[C@H]2C(=O)Nc2ccc(C#Cc3ccc(NC(=O)[C@@H]4CCCN4C(=O)C(c4ccccc4)N4CCN(C(C)=O)CC4)cc3)cc2)c2ccccc2)CC1 (some centres not stated) | –
20 | 2790 | ≤ 0.13 | 7.9 | CCN(C)C(C(=O)N1CCC[C@H]1C(=O)Nc1ccc(C#Cc2ccc(NC(=O)[C@@H]3CCCN3C(=O)C(c3ccccc3)N(C)CC)cc2)cc1)c1ccccc1 (some centres not stated) | –
21 | > 10000 | 4.6 | 447 | O=C(C(=O)N1CCC[C@H]1C(=O)Nc1ccc(/C=C/c2ccc(NC(=O)[C@@H]3CCCN3C(=O)C(=O)c3ccccc3)cc2)cc1)c1ccccc1 | –
22 | > 10000 | 22 | 390 | O=C(Nc1ccc(/C=C/c2ccc(NC(=O)[C@@H]3CCCN3C(=O)c3nccc4ccccc34)cc2)cc1)[C@@H]1CCCN1C(=O)c1nccc2ccccc12 | –
23 | > 10000 | 0.086 | > 10000 | O=C(Nc1ccc(/C=C/c2ccc(NC(=O)[C@@H]3CCCN3C(=O)Cc3ccccc3)cc2)cc1)[C@@H]1CCCN1C(=O)Cc1ccccc1 | EC50 (Hepatitis C virus [6]): < 0.23 nM; EC50 (Hepatitis C virus [7]): > 3000 nM; EC50 (Hepatitis C virus [8]): 0.16 nM; EC50 (Hepatitis C virus [9]): 0.3 nM; EC50 (Hepatitis C virus [10]): 260 nM
24 | > 10000 | 0.28 | 137 | CC(C)OC(=O)N[C@@H](C(=O)N1CCC[C@H]1C(=O)Nc1ccc(C#Cc2ccc(NC(=O)[C@@H]3CCCN3C(=O)[C@H](NC(=O)OC(C)C)c3ccccc3)cc2)cc1)c1ccccc1 | –
25 | 1200 | < 4.6 | 628 | CN(C)[C@H](C(=O)N1CCC[C@H]1C(=O)Nc1ccc(C#Cc2ccc(NC(=O)[C@@H]3CCCN3C(=O)[C@H](c3ccccc3)N(C)C)cc2)cc1)c1ccccc1 | –
26 | 3280 | 0.094 | 1.4 | O=C(Nc1ccc(C#Cc2ccc(NC(=O)[C@@H]3CCCN3C(=O)C(c3ccccc3)N3CC[C@@H](O)C3)cc2)cc1)[C@@H]1CCCN1C(=O)C(c1ccccc1)N1CC[C@@H](O)C1 (some centres not stated) | –
27 | > 10000 | < 4.6 | > 10000 | CC(C)(C)OC(=O)N[C@H](C(=O)N1CCC[C@H]1C(=O)Nc1ccc(C#Cc2ccc(NC(=O)[C@@H]3CCCN3C(=O)[C@@H](NC(=O)OC(C)(C)C)c3ccccc3)cc2)cc1)c1ccccc1 | –
28 | > 10000 | 0.002 | 70 | CC(C)C(=O)N[C@@H](C(=O)N1CCC[C@H]1C(=O)Nc1ccc(C#Cc2ccc(NC(=O)[C@@H]3CCCN3C(=O)[C@H](NC(=O)C(C)C)c3ccccc3)cc2)cc1)c1ccccc1 | –
29 | > 10000 | – | – | CC(=O)N(C)C(C(=O)N1CCC[C@H]1C(=O)Nc1ccc(C#Cc2ccc(NC(=O)[C@@H]3CCCN3C(=O)C(c3ccccc3)N(C)C(C)=O)cc2)cc1)c1ccccc1 (single isomer, unassigned; diastereomer 2) | EC50 (Hepatitis C virus [3]): 632 nM; EC50 (Hepatitis C virus [4]): > 5000 nM
30 | 1490 | 500 | 3240 | CN(C)[C@@H](Cc1ccccc1)C(=O)N1CCC[C@H]1C(=O)Nc1ccc(C#Cc2ccc(NC(=O)[C@@H]3CCCN3C(=O)[C@H](Cc3ccccc3)N(C)C)cc2)cc1 | –
31 | 2500 | – | 772 | C[C@@H](C(=O)N1CCC[C@H]1C(=O)Nc1ccc(/C=C/c2ccc(NC(=O)[C@@H]3CCCN3C(=O)[C@H](C)c3ccccc3)cc2)cc1)c1ccccc1 | –
32 | > 10000 | < 4.6 | > 9400 | N[C@H](C(=O)N1CCC[C@H]1C(=O)Nc1ccc(C#Cc2ccc(NC(=O)[C@@H]3CCCN3C(=O)[C@@H](N)c3ccccc3)cc2)cc1)c1ccccc1 | –
33 | 1900 | < 4.6 | < 4.6 | CN(C)[C@@H](C(=O)N1CCC[C@H]1C(=O)Nc1ccc(C#Cc2ccc(NC(=O)[C@@H]3CCCN3C(=O)[C@@H](c3ccccc3)N(C)C)cc2)cc1)c1ccccc1 | –
34 | 3760 | < 4.6 | 910 | N[C@@H](C(=O)N1CCC[C@H]1C(=O)Nc1ccc(C#Cc2ccc(NC(=O)[C@@H]3CCCN3C(=O)[C@H](N)c3ccccc3)cc2)cc1)c1ccccc1 | –
35 | 769 | < 4.6 | – | CN(C)C(C)(C(=O)N1CCC[C@H]1C(=O)Nc1ccc(C#Cc2ccc(NC(=O)[C@@H]3CCCN3C(=O)C(C)(c3ccccc3)N(C)C)cc2)cc1)c1ccccc1 (single isomer, unassigned; diastereomer 2) | EC50 (Hepatitis C virus [4]): 1080 nM
36 | 1730 | < 4.6 | 1290 | CN(C)[C@H](Cc1ccccc1)C(=O)N1CCC[C@H]1C(=O)Nc1ccc(C#Cc2ccc(NC(=O)[C@@H]3CCCN3C(=O)[C@@H](Cc3ccccc3)N(C)C)cc2)cc1 | –
37 | 6740 | 63 | 970 | O=C(Nc1ccc(/C=C/c2ccc(NC(=O)[C@@H]3CCCN3C(=O)[C@@H](O)C3CCCCC3)cc2)cc1)[C@@H]1CCCN1C(=O)[C@@H](O)C1CCCCC1 | –
